Results on 13 molecules are retold here after ChEMBL document CHEMBL3994567, “Design and synthesis of selective, small molecule inhibitors of coactivator-associated arginine methyltransferase 1 (CARM1)” (Medchemcomm, 2016).

Each structure is given as a SMILES string. Calls of active or inactive are those of the source. No cut-off for these calls is given here.

The target in test [1] is T1, Histone-arginine methyltransferase CARM1 (Homo sapiens, UniProt Q86X55).
T1 sequence (Q86X55 whole entry): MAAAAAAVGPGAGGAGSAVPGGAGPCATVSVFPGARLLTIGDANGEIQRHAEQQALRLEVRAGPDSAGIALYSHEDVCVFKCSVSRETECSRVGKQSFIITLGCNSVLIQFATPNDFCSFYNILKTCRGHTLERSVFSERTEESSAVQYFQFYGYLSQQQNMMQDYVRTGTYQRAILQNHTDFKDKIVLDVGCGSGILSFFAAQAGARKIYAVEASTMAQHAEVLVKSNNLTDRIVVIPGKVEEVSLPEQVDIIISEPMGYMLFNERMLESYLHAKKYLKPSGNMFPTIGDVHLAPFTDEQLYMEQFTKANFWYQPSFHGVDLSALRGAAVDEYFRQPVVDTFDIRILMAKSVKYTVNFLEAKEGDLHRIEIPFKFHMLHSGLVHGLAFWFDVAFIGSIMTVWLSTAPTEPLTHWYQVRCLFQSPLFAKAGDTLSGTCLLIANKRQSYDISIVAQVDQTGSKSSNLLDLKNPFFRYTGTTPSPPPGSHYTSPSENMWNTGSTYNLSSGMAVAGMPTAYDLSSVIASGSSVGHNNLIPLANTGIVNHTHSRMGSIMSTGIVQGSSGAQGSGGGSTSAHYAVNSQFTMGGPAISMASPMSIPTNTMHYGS
The test is described as follows: Inhibition of CARM1 (unknown origin). In outline:
(§1)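 Radiometric methyltransfer assay. Enzyme transfers a tritiated methyl from ³H-SAM onto a biotin-labelled peptide substrate, with unlabelled SAM added when needed. The methylated peptide is captured in FlashPlate wells and counted by scintillation. IC50 comes from titrating compound under balanced conditions, with both peptide substrate and SAM at their Km concentrations.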

The target in test [2] is Protein arginine N-methyltransferase 5 (Homo sapiens, UniProt O14744). Put plainly: Inhibition of PRMT5 (unknown origin). The procedure, abridged:
as §1

The target in test [3] is T2, Histone-arginine methyltransferase CARM1 (Homo sapiens) (UniProt Q86X55).
T2 sequence (whole entry): T1 sequence (Q86X55 whole entry)
The test is described as follows: Noncompetitive inhibition of CARM1 (unknown origin) at varying levels of peptide substrate and cofactor 3H-SAM by scintillation proximity assay. A general note: SPA uses beads or plates that emit light when radiolabelled molecules are held near them.

Protein arginine N-methyltransferase 5, sequence (O14744 whole entry): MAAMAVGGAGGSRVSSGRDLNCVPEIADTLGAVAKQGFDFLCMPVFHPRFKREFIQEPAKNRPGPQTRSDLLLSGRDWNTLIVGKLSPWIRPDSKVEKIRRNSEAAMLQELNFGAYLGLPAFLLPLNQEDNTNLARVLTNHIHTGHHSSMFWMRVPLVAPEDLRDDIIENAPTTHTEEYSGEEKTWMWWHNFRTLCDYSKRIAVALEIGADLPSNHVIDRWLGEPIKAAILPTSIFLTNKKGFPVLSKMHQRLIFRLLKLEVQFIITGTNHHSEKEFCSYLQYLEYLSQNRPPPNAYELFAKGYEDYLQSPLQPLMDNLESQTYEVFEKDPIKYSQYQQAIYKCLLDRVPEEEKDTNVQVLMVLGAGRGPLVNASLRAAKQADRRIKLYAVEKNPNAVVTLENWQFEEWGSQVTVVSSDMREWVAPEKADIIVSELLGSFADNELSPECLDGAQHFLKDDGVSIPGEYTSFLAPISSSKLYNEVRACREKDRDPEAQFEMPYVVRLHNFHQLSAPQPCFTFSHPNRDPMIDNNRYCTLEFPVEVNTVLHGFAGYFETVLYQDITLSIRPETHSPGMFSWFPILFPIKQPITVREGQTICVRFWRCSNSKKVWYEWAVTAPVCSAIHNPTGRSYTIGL

For the molecule `CNCCN1CCC(NCc2cccc(Br)c2)CC1`, the IC50 (in general, the concentration needed to halve the response being measured) in test [1] is 94 nM; in test [2] it was over 50000 nM. In test [3], the inhibition result was “Active”. Turning to `CNCCN1CC(NCc2cccc(C(F)(F)F)c2)C1`, in test [1], the IC50 amounted to 94 nM. In turn, `CNCCN1CCC(NCc2cccc(-c3ccccc3)c2)CC1` came in with an IC50 in test [1] of 330 nM. This IC50 lies about 3.5-fold higher than the previous one.

Take `CNCCN1CC(NCc2cccc(Cl)c2)C1`: in test [1], the IC50 stood at 50 nM. Same read-out and setting: as for `CNCCN1CCC(NCc2cccc(Cl)c2)CC1`, the figure is 157 nM; as for `CNCCN1CCC(NCc2cccc(F)c2)CC1`, 223 nM. Still for that read-out and setting: as for `CNCCN1CCC(NCc2cccc(C(F)(F)F)c2)CC1`, the figure is 302 nM; as for `CNCCN1CC(NCc2cccc(Br)c2)C1`, 67 nM. Take `CNCCN1CC(OCc2cccc(OC(F)(F)F)c2)C1`: in test [1], the IC50 came to 144 nM.

On to `CNCCN1CC(NCc2cccc(OC(F)(F)F)c2)C1`, for which the IC50 in test [1] was 90 nM.

On to `CNCCN1CC(NCc2cccc(F)c2)C1`, for which the IC50 in test [1] was found to be 130 nM.

In turn, `CNCCN1CCC(NCc2cccc(OC(F)(F)F)c2)CC1` displayed a half-maximal inhibitory concentration (IC50) in test [1] of 342 nM.

`CNCCN1CCC(NCc2ccccc2)CC1`: the IC50 in test [1] was 471 nM; in test [2], over 50000 nM.
